Test results taken from ChEMBL document CHEMBL3112517, “Identification of dihydrostilbenes in Pholidota chinensis as a new scaffold for GABAA receptor modulators” (Bioorg Med Chem, 2014).
pEC50: −log10 of the molar value. Active and inactive are the calls of the source. The calls are words filed in the database; no cut-off is given here.

Legend:
Type in all cases: cell-based
Rattus norvegicus [1] = species on record: Rattus norvegicus; experiment: Allosteric modulation of rat GABAA alpha1beta2gamma2S receptor expressed in Xenopus laevis oocytes assessed as potentiation of GABA-induced chloride ion current at holding potential -70 mV at 100 uM by two-microelectrode voltage clamp assay relative to GABA-treated control
Summary of the method: (§1)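 Stage V–VI Xenopus laevis oocytes were injected with 50 nL of rat α1, β2 and γ2S cRNA mixed 1:1:10 (about 300–3000 pg/nL per subunit), stored at 18 °C in ND96, and recorded on days 1–5. Two-electrode clamp was at −70 mV in pH 7.4 HEPES bath. Compound was applied by fast perfusion with GABA EC3–10, in 1% DMSO final. Enhancement = I(GABA+Comp)/IGABA − 1.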

Rattus norvegicus [2] = species on record: Rattus norvegicus; experiment: Agonist activity rat GABAA alpha1beta2gamma2S receptor expressed in Xenopus laevis oocytes assessed as potentiation of GABA-induced chloride ion current at holding potential -70 mV at <100 uM compound treated prior to GABA challenge by two-microelectrode voltage clamp assay
Rattus norvegicus [3] = species on record: Rattus norvegicus; experiment: Allosteric modulation of rat GABAA alpha1beta2gamma2S receptor expressed in Xenopus laevis oocytes assessed as potentiation of EC3 to 10 GABA-induced chloride ion current at holding potential -70 mV at 500 uM by two-microelectrode voltage clamp assay relative to GABA-treated control; summary of the method: as §1
[4] = (§2) Allosteric modulation of rat GABAA alpha1beta2gamma2S receptor expressed in Xenopus laevis oocytes assessed as potentiation of EC3 to 10 GABA-induced chloride ion current at holding potential -70 mV by two-microelectrode voltage clamp assay; summary of the method: as §1
Rattus norvegicus [5] = species on record: Rattus norvegicus; experiment: as §2; summary of the method: as §1
Rattus norvegicus [6] = species on record: Rattus norvegicus; experiment: Modulation of rat GABAA alpha1beta2gamma2S receptor expressed in Xenopus laevis oocytes assessed as potentiation of EC5 to 10 GABA-induced chloride ion current at holding potential -70 mV at 1 uM by two-microelectrode voltage clamp assay relative to GABA-treated control
Summary of the method: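 Stage V–VI oocytes injected with rat α1, β2 and γ2S cRNAs (1:1:10), kept at 18 °C in ND96 and recorded 1–5 days later at −70 mV. Bath: 90 mM NaCl, 1 mM KCl, 1 mM MgCl2, 1 mM CaCl2, 5 mM HEPES, pH 7.4. Compound from 100 mM DMSO stock co-applied with GABA EC3–10 by fast perfusion, final DMSO 1%. Enhancement = I(GABA+comp)/IGABA − 1.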

Rattus norvegicus [7] = species on record: Rattus norvegicus; experiment: Allosteric modulation of rat GABAA alpha1beta2gamma2S receptor expressed in Xenopus laevis oocytes assessed as potentiation of EC3 to 10 GABA-induced chloride ion current at holding potential -70 mV at 1 to 300 uM by two-microelectrode voltage clamp assay relative to GABA-treated control; summary of the method: as §1

Work on `COc1cc(/C=C/c2ccc(OC)c(OC)c2)cc(OC)c1` yielded an Activity (Rattus norvegicus [1]) of 101%.
In the case of `Oc1cc(O)cc(/C=C/c2ccc(O)cc2O)c1`, the Activity (Rattus norvegicus [1]) was -19.7%.
Molecule `Oc1ccc(CCc2cc(O)cc(O)c2)cc1` has an Activity (Rattus norvegicus [1]) of 162%.
In the case of `COc1cc(O)cc(/C=C\c2cccc(O)c2)c1`, the Activity (Rattus norvegicus [2]) was “inactive”, the Imax (Rattus norvegicus [3]) was 787% and the pEC50 [4] was 3.76. The Activity (Rattus norvegicus [5]) was “Dose-dependent effect” and the Activity (Rattus norvegicus [1]) was 192%.
With `Oc1cc(O)cc(CCc2ccc(O)cc2O)c1` the Activity (Rattus norvegicus [1]) was 44.1%.
Molecule `c1ccc(CCc2ccccc2)cc1` has an Activity (Rattus norvegicus [1]) of 8.3%.
In the case of `Oc1cc(O)cc(CCc2ccc(O)c(O)c2)c1`, the Activity (Rattus norvegicus [1]) was 86.3%.
With `c1ccc(CC(c2ccccc2)c2ccccc2)cc1` the Activity (Rattus norvegicus [1]) was 51.6%.
Molecule `COc1cc(/C=C/c2ccc(O)cc2)cc(OC)c1` has an Activity (Rattus norvegicus [1]) of 212%.
For `COc1ccc(CCc2ccc(OC)cc2)cc1`, the Activity (Rattus norvegicus [1]) was -20.9%.
For `CC(=O)Oc1ccc(/C=C/c2cc(OC(C)=O)cc(OC(C)=O)c2)cc1`, the Activity (Rattus norvegicus [1]) was 123%.
Work on `Br[C@H](c1ccccc1)[C@@H](Br)c1ccccc1` yielded an Activity (Rattus norvegicus [1]) of -12.9%.
`C(=C\c1ccccc1)/c1ccccc1` showed an Activity (Rattus norvegicus [1]) of -11.3%.
For `COc1ccc(/C=C/c2ccc(OC)cc2)cc1`, the Activity (Rattus norvegicus [1]) was -24.8%.
Work on `Oc1ccc(/C=C/c2cc(O)cc(O)c2)cc1` yielded an Activity (Rattus norvegicus [1]) of 122%.
With `C(=C/c1ccccc1)/c1ccccc1` the Activity (Rattus norvegicus [1]) was 12.6%.
For `CN1C(=O)CN=C(c2ccccc2)c2cc(Cl)ccc21`, the Activity (Rattus norvegicus [6]) was 231%.
Work on `CC(=O)Oc1ccc(CCc2cc(OC(C)=O)cc(OC(C)=O)c2)cc1` yielded an Activity (Rattus norvegicus [1]) of 228%.
With `C(=C(c1ccccc1)c1ccccc1)c1ccccc1` the Activity (Rattus norvegicus [1]) was -7.3%.
`COc1ccc(CCc2ccccc2F)cc1` gave an Activity (Rattus norvegicus [1]) of -16.8%.
`Oc1cc(O)cc(/C=C/c2ccc(O)c(O)c2)c1` gave an Activity (Rattus norvegicus [1]) of -35.4%.
In the case of `COc1cc(CCc2ccc(OC)c(OC)c2)cc(OC)c1`, the Activity (Rattus norvegicus [2]) was “inactive”, the Imax (Rattus norvegicus [7]) was 871% and the pEC50 [4] was 4.69. For the same molecule, the Activity (Rattus norvegicus [5]) was “Dose-dependent effect” and the Activity (Rattus norvegicus [1]) was 544%.
Molecule `COc1ccc(/C=C/c2ccccc2F)cc1` has an Activity (Rattus norvegicus [1]) of -22.9%.
